Results published in ChEMBL document CHEMBL4038329, “Side-Chain Modified Ergosterol and Stigmasterol Derivatives as Liver X Receptor Agonists” (J Med Chem, 2017).
The source made the active and inactive calls. No cut-off for these calls is given here.

What was measured:
Assay type in all cases: cell-based
Homo sapiens [1] = species: Homo sapiens; assay: Agonist activity at LXR in human U937 cells assessed as downregulation of LPS-induced TNFalpha mRNA expression at 10 uM after 6 hrs by qPCR analysis
How it was run: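 PMA-differentiated U937 cells (10 ng/ml PMA, 72 h) were given LPS 100 ng/ml together with compound (10 μM) for 6 h. CCL2 and TNFα mRNA were measured by qPCR after TRIZOL RNA extraction and reverse transcription. Three biological samples per group, mean ± SD.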

[2] = Agonist activity at LXR in human HepG2 cells assessed as upregulation of FASN mRNA levels at 10 uM after 6 hrs by qPCR analysis
How it was run: (§1)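 HepG2 cells treated with ligand (10 μM). Total RNA was extracted with TRIZOL; 2 µg was reverse-transcribed (1 h, 42 °C). SREBP1c, FASN and SCD1 transcripts were measured by qPCR. Mean ± SD of three biological samples; ANOVA with Dunnett's test.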

[3] = Agonist activity at LXR in human U937 cells assessed as upregulation of FASN mRNA levels at 10 uM after 6 hrs by qPCR analysis
How it was run: (§2)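 U937 cells, 3x10⁶ in 10 ml RPMI with 10% FBS, differentiated with PMA 10 ng/ml for 72 h at 37 °C, then treated with ligand (10 μM) for 6 h. Total RNA was isolated with TRIZOL; 2 µg was reverse-transcribed for 1 h at 42 °C. Transcripts were measured by qPCR. Mean ± SD of three biological samples; ANOVA with Dunnett's test.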

[4] = Agonist activity at LXR in human U937 cells assessed as upregulation of FASN mRNA levels at 10 uM after 16 hrs by qPCR analysis
[5] = Agonist activity at LXR in human U937 cells assessed as upregulation of SCD1 mRNA levels at 10 uM after 16 hrs by qPCR analysis
[6] = Agonist activity at LXR in human HepG2 cells assessed as upregulation of SCD1 mRNA levels at 10 uM after 6 hrs by qPCR analysis; how it was run: as §1
Homo sapiens [7] = species: Homo sapiens; assay: Agonist activity at LXR in human U937 cells assessed as upregulation of ABCA1 mRNA levels at 10 uM after 6 hrs by qPCR analysis; how it was run: as §2
[8] = Agonist activity at LXR in human U937 cells assessed as upregulation of SCD1 mRNA levels at 10 uM after 6 hrs by qPCR analysis relative to control; conditions: human, 6 h, 10 µM; how it was run: as §2
[9] = Agonist activity at LXR in human HepG2 cells assessed as upregulation of SREBP1c mRNA levels at 10 uM after 6 hrs by qPCR analysis; how it was run: as §1
[10] = Agonist activity at LXR in human U937 cells assessed as upregulation of SREBP1c mRNA levels at 10 uM after 6 hrs by qPCR analysis; how it was run: as §2

## CC(C)CC[C@@H](O)[C@@H](C)[C@H]1CC[C@H]2[C@@H]3CC=C4C[C@@H](O)CC[C@]4(C)[C@H]3CC[C@]12C [22(R)-HYDROXYCHOLESTEROL]
Homo sapiens [1]
  Activity: Active
[2]
  Activity: Not Active
[3]
  Activity: Not Active
[4]
  Activity: Not Active
[5]
  Activity: Not Active
[6]
  Activity: Not Active
Homo sapiens [7]
  Activity: Active
[8]
  Activity: Not Active
[9]
  Activity: Not Active
[10]
  Activity: Not Active
